One data set deals with T1, GlnA4Sc (Streptomyces coelicolor, UniProt O88070).
T1 sequence (O88070 1-462): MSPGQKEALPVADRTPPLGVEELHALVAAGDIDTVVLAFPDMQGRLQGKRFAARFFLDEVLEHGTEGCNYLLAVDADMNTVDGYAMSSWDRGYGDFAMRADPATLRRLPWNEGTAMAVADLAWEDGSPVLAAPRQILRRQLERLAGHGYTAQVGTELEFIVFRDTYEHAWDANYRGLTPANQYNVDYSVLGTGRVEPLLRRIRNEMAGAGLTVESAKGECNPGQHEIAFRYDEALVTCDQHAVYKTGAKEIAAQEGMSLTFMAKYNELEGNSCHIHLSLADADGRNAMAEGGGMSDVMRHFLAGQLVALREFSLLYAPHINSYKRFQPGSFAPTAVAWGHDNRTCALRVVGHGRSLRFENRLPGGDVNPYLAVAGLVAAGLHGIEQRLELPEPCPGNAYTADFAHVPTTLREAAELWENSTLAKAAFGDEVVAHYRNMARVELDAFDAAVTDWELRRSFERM
Kind of data set: GlnA4Sc enzyme activity assay. Type of data set: biochemical.

A further data set has as its target GlnA1Mt (Mycobacterium tuberculosis, UniProt P9WN39). Type of data set: biochemical. Particulars: at 5 mM (SI Figure 2).
Another data set concerns S. coelicolor M145. Kind of data set: S. coelicolor growth assay. Format: cell-based, Streptomyces coelicolor. A digest of the protocol: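 S. coelicolor M145 grown in defined Evans medium with 25 mM ammonium chloride, L-glutamine or ethanolamine hydrochloride as sole nitrogen source. Test compound added at final 100, 50, 25, 12.5, 6.25, 3.125, 1.562, 0.781 or 0 μM. Cultures shaken at 180 rpm for 7 days at 30 °C. Phase-contrast images taken at x400; hyphae thickness used to quantify growth.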

Structures are written as SMILES.

Chain of GlnA1Mt (P9WN39 whole entry): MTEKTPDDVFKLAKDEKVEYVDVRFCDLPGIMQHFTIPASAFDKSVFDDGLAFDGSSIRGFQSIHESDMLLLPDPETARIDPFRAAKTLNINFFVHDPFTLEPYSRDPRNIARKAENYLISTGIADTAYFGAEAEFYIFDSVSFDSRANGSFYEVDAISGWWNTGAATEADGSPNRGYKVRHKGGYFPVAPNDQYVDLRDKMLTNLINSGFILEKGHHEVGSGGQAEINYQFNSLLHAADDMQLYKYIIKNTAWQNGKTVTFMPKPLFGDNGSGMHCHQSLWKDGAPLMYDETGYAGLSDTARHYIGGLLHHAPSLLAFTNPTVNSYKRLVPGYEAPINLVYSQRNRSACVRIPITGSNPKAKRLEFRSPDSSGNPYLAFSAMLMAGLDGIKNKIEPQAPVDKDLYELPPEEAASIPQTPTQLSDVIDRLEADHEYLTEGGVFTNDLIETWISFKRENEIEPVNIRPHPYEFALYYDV

At GlnA4Sc, `N=S(=O)(CCO)CC[C@H](N)C(=O)O` (stereo partly drawn) [7 a, (2S)‐2‐Amino‐4‐(2‐hydroxyethylsulfonimidoyl)butanoic acid] showed an IC50 of 2170 µM.

As for `N=S(=O)(CCCCO)CC[C@H](N)C(=O)O` (stereo partly drawn) [7 c, (2S)‐2‐Amino‐4‐(4‐hydroxybutylsulfonimidoyl)butanoic acid], the IC50 against GlnA4Sc came out at 79.3 µM.

Consider `CS(=O)(CC[C@H](N)C(=O)O)=NCCO` (stereo partly drawn) [compound 8, (2S)‐2‐Amino‐4‐(N‐(2‐hydroxyethyl)‐methylsulfonimidoyl)butanoic acid], for which, on GlnA1Mt, the “Activity against GlnA1Mt (in words)” value was “neither 7 b nor 8 showed activity”. The compound also gave an IC50 on GlnA4Sc of 659 µM. In addition, the “Inhibition of GlnA4Sc activity (in words)” value at GlnA4Sc (Figure 1a/1b) was “inhibited”.

On to `N=S(=O)(CCCO)CC[C@H](N)C(=O)O` (stereo partly drawn) [7 b, (2S)‐2‐Amino‐4‐(3‐hydroxypropylsulfonimidoyl)butanoic acid], for which, at GlnA1Mt, the “Activity against GlnA1Mt (in words)” value was “neither 7 b nor 8 showed activity”. Besides, 12.3 µM corresponded to half-maximal inhibition against GlnA4Sc (IC50). Further, in the data set with S. coelicolor M145 (100 μM inhibitor, additional glutamine as alternative nitrogen source), the “Hyphae thickness with additional glutamine (rescue)” value worked out at 1.11 μm. In the data set with S. coelicolor M145 (100 μM, glutamine rescue control experiment), the “Non-specific toxic effects (in words)” value is “excludes any non‐specific toxic effects”. For the same compound, in the data set with S. coelicolor M145 (lowest tested concentration 0.78 μM, ethanolamine as nitrogen source), the “Size of mycelial agglomerates (in words)” value is “reduced the size of the mycelial agglomerates”.

The term IC50 denotes the point on the concentration scale where inhibition reaches its midpoint. A low value points to greater potency in that assay.
